Assay results reported in ChEMBL document CHEMBL1255304, “In vitro phenotypic susceptibility of human immunodeficiency virus type 2 clinical isolates to protease inhibitors” (Antimicrob Agents Chemother, 2008).

Assays:
[1] = tested on: Human immunodeficiency virus 2; assay: Antiviral activity against HIV 2 subtype A clinical isolate expressing 14H-40D-70K-72R/K-91T/S protease gene sequence from HIV2 infected patient plasma and PBMC obtained before compound treatment measured after 13 months; type: functional, organism-based; settings: Human immunodeficiency virus 2, subtype A
Procedure, shortened: (§1)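 Virus isolated by PBMC coculture from patient samples taken before (T0) or during (T1, T2) protease inhibitor exposure, with protease genes sequenced from plasma and PBMC isolates. Susceptibility was tested in the ANRS PBMC assay, and the 50% inhibitory concentration (IC50) was reported.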

[2] = tested on: Human immunodeficiency virus 2; assay: Antiviral activity against HIV 2 subtype B clinical isolate expressing 14Y-61N-99L protease gene sequence from HIV2 infected patient plasma and PBMC obtained before compound treatment measured after 13 months; type: functional, organism-based; settings: Human immunodeficiency virus 2, subtype B\r\n; procedure, shortened: as §1
[3] = tested on: Human immunodeficiency virus 2; assay: Antiviral activity against HIV 2 subtype A clinical isolate expressing 10I-17D-40D-43I-46V-66V/A-70R/K protease gene sequence from HIV2 infected patient plasma and PBMC obtained before compound treatment measured after 13 months; type: functional, organism-based; settings: Human immunodeficiency virus 2, subtype A; procedure, shortened: as §1
[4] = tested on: Human immunodeficiency virus 2; assay: Antiviral activity against HIV 2 subtype B clinical isolate expressing 14Y-19P-33I-61N-71I-75M-84V-90M protease gene sequence from HIV2 infected patient plasma and PBMC obtained at T1 during compound treatment measured after 13 months; type: functional, organism-based; settings: Human immunodeficiency virus 2, subtype B\r\n; procedure, shortened: as §1
[5] = tested on: Human immunodeficiency virus 2; assay: Antiviral activity against HIV 2 subtype H expressing 10I-40P-41Y-60H-63N-70T-73G-89L-92E protease gene sequence from HIV2 infected patient plasma and PBMC obtained before compound treatment measured after 13 months; type: functional, organism-based; settings: Human immunodeficiency virus 2, subtype H; procedure, shortened: as §1
[6] = tested on: Human immunodeficiency virus 2; assay: Antiviral activity against HIV 2 subtype A clinical isolate expressing 14H-60K/N-65E protease gene sequence from HIV2 infected patient plasma and PBMC obtained before compound treatment measured after 13 months; type: functional, organism-based; settings: Human immunodeficiency virus 2, subtype A; procedure, shortened: as §1
[7] = tested on: Human immunodeficiency virus 2; assay: Antiviral activity against HIV 2 subtype A clinical isolate expressing 54M-65E-71I-74N-90M protease gene sequence from HIV2 infected patient plasma and PBMC obtained at T1 during compound treatment measured after 13 months; type: functional, organism-based; settings: Human immunodeficiency virus 2, subtype A; procedure, shortened: as §1
[8] = tested on: Human immunodeficiency virus 2; assay: Antiviral activity against HIV 2 subtype A clinical isolate expressing 14H-17D-43T-68N/D protease gene sequence from HIV2 infected patient plasma and PBMC obtained before compound treatment measured after 13 months; type: functional, organism-based; settings: Human immunodeficiency virus 2, subtype A; procedure, shortened: as §1
[9] = Antiviral activity against Human immunodeficiency virus type 1 (BRU ISOLATE) after […]; type: functional; settings: Human immunodeficiency virus 1
[10] = tested on: Human immunodeficiency virus 2; assay: Antiviral activity against HIV 2 subtype A clinical isolate expressing 10I-17D-40D-43I-45K/R-46V-54M-64I/V-69K/R-71V/I-90M protease gene sequence from HIV2 infected patient plasma and PBMC obtained at T1 during compound treatment measured after 13 months; type: functional, organism-based; settings: Human immunodeficiency virus 2, subtype A; procedure, shortened: as §1
[11] = tested on: Human immunodeficiency virus 2; assay: Antiviral activity against HIV 2 subtype A clinical isolate expressing 10V/I-40D-43I-56V-70K-82F-84V-89V-90M protease gene sequence from HIV2 infected patient plasma and PBMC obtained at T2 during compound treatment measured after 3 months; type: functional, organism-based; settings: Human immunodeficiency virus 2, subtype A; procedure, shortened: as §1
[12] = tested on: Human immunodeficiency virus 2; assay: Antiviral activity against HIV 2 subtype A clinical isolate expressing 5L/F-14Y/H-17G/D-43T-54I/M-62V/A-70R/K-71I protease gene sequence from HIV2 infected patient plasma and PBMC obtained at T1 during compound treatment measured after 13 months; type: functional, organism-based; settings: Human immunodeficiency virus 2, subtype A; procedure, shortened: as §1
[13] = tested on: Human immunodeficiency virus 2; assay: Antiviral activity against HIV 2 subtype A clinical isolate expressing 10I-40D-43I-70K-82F-84V-85L-89V-90M-91T/L-98N/K protease gene sequence from HIV2 infected patient plasma and PBMC obtained at T1 during compound treatment measured after 13 months; type: functional, organism-based; settings: Human immunodeficiency virus 2, subtype A; procedure, shortened: as §1
[14] = tested on: Human immunodeficiency virus 2; assay: Antiviral activity against HIV 2 subtype B clinical isolate expressing 12T-14Y-19P-40N-41D-61N-62I-96S-99L protease gene sequence from HIV2 infected patient plasma and PBMC obtained before compound treatment measured after 13 months; type: functional, organism-based; settings: Human immunodeficiency virus 2, subtype B\r\n; procedure, shortened: as §1
[15] = tested on: Human immunodeficiency virus 2; assay: Antiviral activity against HIV 2 subtype B clinical isolate expressing 12Q-14R-17G/D-19P-61N-62I-92A protease gene sequence from HIV2 infected patient plasma and PBMC obtained before compound treatment measured after 13 months; type: functional, organism-based; settings: Human immunodeficiency virus 2, subtype B\r\n; procedure, shortened: as §1
[16] = tested on: Human immunodeficiency virus 2; assay: Antiviral activity against HIV 2 subtype H expressing 10I-34E-40P-41Y-60H-63N-70T-73G-82F-89L-92E protease gene sequence from HIV2 infected patient plasma and PBMC obtained at T1 during compound treatment measured after 13 months; type: functional, organism-based; settings: Human immunodeficiency virus 2, subtype H; procedure, shortened: as §1
[17] = tested on: Human immunodeficiency virus 2; assay: Antiviral activity against HIV 2 subtype B clinical isolate expressing 14Y-19P-61N-64V-71I-90M-95I protease gene sequence from HIV2 infected patient plasma and PBMC obtained at T2 during compound treatment measured after 3 months; type: functional, organism-based; settings: Human immunodeficiency virus 2, subtype B\r\n; procedure, shortened: as §1
[18] = tested on: Human immunodeficiency virus 2; assay: Antiviral activity against Human immunodeficiency virus type 2 (ISOLATE ROD) after 13 months; type: functional, organism-based; settings: Human immunodeficiency virus 2, ISOLATE ROD
Procedure, shortened: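 Reference strain ROD was tested in the ANRS PBMC assay alongside the clinical isolates, and the 50% inhibitory concentration (IC50) was reported.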

Row | Structure (SMILES) | IC50 [1] [nM] | IC90 [1] [nM] | IC50 [2] [nM] | IC90 [2] [nM] | IC50 [3] [nM] | IC90 [3] [nM] | IC50 [4] [nM] | IC90 [4] [nM] | IC50 [5] [nM] | IC90 [5] [nM] | IC50 [6] [nM] | IC90 [6] [nM] | IC50 [7] [nM] | IC90 [7] [nM] | IC50 [8] [nM] | IC90 [8] [nM] | IC50 [9] [nM] | IC90 [9] [nM] | IC50 [10] [nM] | IC90 [10] [nM] | also measured
1 | COC(=O)N[C@H](C(=O)N[C@@H](Cc1ccccc1)[C@@H](O)CN(Cc1ccc(-c2ccccn2)cc1)NC(=O)[C@@H](NC(=O)OC)C(C)(C)C)C(C)(C)C [ATAZANAVIR] | 40 | 200 | 60 | 300 | 100 | 300 | 2200 | 17000 | 100 | 500 | 40 | 300 | 400 | 1800 | 70 | 200 | 7 | 30 | 200 | 1800 | IC50 [11]: 400 nM; IC90 [11]: 3000 nM; IC50 [12]: 300 nM; IC90 [12]: 2100 nM; IC50 [13]: 40 nM; IC90 [13]: 1300 nM; IC50 [14]: 200 nM; IC90 [14]: 400 nM; IC50 [15]: 30 nM; IC90 [15]: 300 nM; IC50 [16]: 1900 nM; IC90 [16]: 15000 nM; IC50 [17]: 200 nM; IC90 [17]: 1400 nM; IC50 [18]: 30 nM; IC90 [18]: 100 nM
2 | CC(C)CN(C[C@@H](O)[C@H](Cc1ccccc1)NC(=O)O[C@H]1CO[C@H]2OCC[C@H]21)S(=O)(=O)c1ccc(N)cc1 [DARUNAVIR] | 4 | 20 | 2 | 10 | 4 | 30 | 500 | 3900 | 4 | 40 | 10 | 30 | 200 | 1400 | 9 | 30 | 4 | 9 | 800 | 3000 | IC50 [11]: 1000 nM; IC90 [11]: 8100 nM; IC50 [12]: 600 nM; IC90 [12]: 7300 nM; IC50 [13]: 500 nM; IC90 [13]: 2400 nM; IC50 [14]: 4 nM; IC90 [14]: 20 nM; IC50 [15]: 10 nM; IC90 [15]: 50 nM; IC50 [16]: 900 nM; IC90 [16]: 4700 nM; IC50 [17]: 700 nM; IC90 [17]: 5100 nM; IC50 [18]: 5 nM; IC90 [18]: 20 nM
3 | CC(C)(C)NC(=O)[C@@H]1CN(Cc2cccnc2)CCN1C[C@@H](O)C[C@@H](Cc1ccccc1)C(=O)N[C@H]1c2ccccc2C[C@H]1O [INDINAVIR] | 20 | 400 | 100 | 600 | 4 | 100 | 3800 | 30000 | 20 | 500 | 30 | 400 | 10000 | 82000 | < 10 | < 10 | 5 | 40 | 200 | 3100 | IC50 [11]: 11000 nM; IC90 [11]: 90000 nM; IC50 [12]: 18000 nM; IC50 [13]: 6400 nM; IC90 [13]: 51000 nM; IC50 [14]: 4 nM; IC90 [14]: 20 nM; IC50 [15]: 400 nM; IC90 [15]: 2600 nM; IC50 [16]: 12000 nM; IC90 [16]: 99000 nM; IC50 [17]: 12000 nM; IC90 [17]: 95000 nM; IC50 [18]: 30 nM; IC90 [18]: 300 nM
4 | Cc1cccc(C)c1OCC(=O)N[C@@H](Cc1ccccc1)[C@@H](O)C[C@H](Cc1ccccc1)NC(=O)[C@H](C(C)C)N1CCCNC1=O [LOPINAVIR] | 20 | 80 | 40 | 70 | 20 | 200 | 200 | 1500 | 60 | 500 | 40 | 200 | 400 | 3300 | 30 | 80 | 30 | 100 | 1700 | 8500 | IC50 [11]: 100 nM; IC90 [11]: 1100 nM; IC50 [12]: 40 nM; IC90 [12]: 400 nM; IC50 [13]: 100 nM; IC90 [13]: 800 nM; IC50 [14]: 30 nM; IC90 [14]: 100 nM; IC50 [15]: 20 nM; IC90 [15]: 200 nM; IC50 [16]: 3200 nM; IC90 [16]: 8700 nM; IC50 [17]: 100 nM; IC90 [17]: 900 nM; IC50 [18]: 20 nM; IC90 [18]: 70 nM
